Assay results from ChEMBL document CHEMBL1132260, “Antitumor agents. 194. Synthesis and biological evaluations of 4-beta-mono-, -di-, and -trisubstituted aniline-4'-O-demethyl-podophyllotoxin and related compounds with improved pharmacological profiles” (J Med Chem, 1999).

Legend:
[1] = test system: HCT-8; assay: The compound was tested for tumor cell growth inhibitory activity against human ileocecal carcinoma (HCT-8) cell line; assay type: functional; settings: HCT-8, read-out: ED50
Summary of the method: (§1)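 For the SRB growth assay, cells were grown in RPMI-1640 with 10% FBS and kanamycin at 37 °C under 5% CO2. Drug exposure was 3 days, with DMSO ≤2% final. Absorbance was read at 562 nm. ED50 (50% absorbance reduction vs untreated) was interpolated from dose–response data. Tests were run in triplicate.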

[2] = biological target: T1, DNA topoisomerase II (Homo sapiens) (UniProt P11388+Q02880); assay: The compound was tested for inhibitory activity against human DNA topoisomerase II; assay type: protein assay
Summary of the method: (§2)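 Human topoisomerase II (p170 isoform, 0.25 U) was assayed by P4 DNA unknotting. The buffer was 50 mM Tris-HCl pH 7.5, 100 mM KCl, 10 mM MgCl2, 0.5 mM DTT, 0.5 mM EDTA and 1 mM ATP, with BSA. Reactions ran 1 h at 37 °C, were stopped with SDS-sucrose, then run on 0.7% agarose and stained with ethidium bromide. Inhibition was scored by eye. IC100 is the concentration giving complete inhibition.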

[3] = test system: A549; assay: The compound was tested for tumor cell growth inhibitory activity against human lung carcinoma (A549) cell line.; assay type: functional; settings: A549, read-out: ED50; summary of the method: as §1
[4] = test system: KB; assay: The compound was tested for tumor cell growth inhibitory activity against human KB-7d cell line resistant to etoposide; assay type: functional; settings: read-out: ED50 (the source's name); summary of the method: as §1
[5] = test system: KB; assay: Cellular protein-DNA complex breaking activity against KB cells labeled with tritiated thymidine.; assay type: functional, Homo sapiens
Summary of the method: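 KB cells were labelled overnight with tritiated thymidine, chased 2 h, then exposed in triplicate to test agent for 1 h. Protein–DNA complexes were read as potassium-SDS precipitable radioactivity and expressed as fold over untreated control.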

[6] = test system: KB; assay: The compound was tested for tumor cell growth inhibitory activity against human KB-vin20c cell line resistant to vincristine; assay type: functional; settings: read-out: ED50 (the source's name); summary of the method: as §1
[7] = test system: CAKI-1; assay: The compound was tested for tumor cell growth inhibitory activity against human renal cancer(CAKI-1) cell line; assay type: functional; settings: CAKI-1, read-out: ED50; summary of the method: as §1
[8] = test system: MCF7; assay: The compound was tested for tumor cell growth inhibitory activity against human breast cancer (MCF-7) cell line.; assay type: functional; settings: MCF7, read-out: ED50; summary of the method: as §1
[9] = test system: KB; assay: The compound was tested for tumor cell growth inhibitory activity against human etoposide (KB-7d) cell line.; assay type: functional; settings: read-out: ED50 (the source's name); summary of the method: as §1
[10] = biological target: T1, DNA topoisomerase II (Homo sapiens); assay: The compound was tested for inhibitory activity against human DNA topoisomerase-2.; assay type: protein assay; summary of the method: as §2
[11] = The compound was tested for cytotoxic activity against KB cell line by clonogenic cell survival assay.; assay type: cell-based; settings: human, KB cells; read-out: LD50 (the source's name)
Summary of the method: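 KB cells were exposed to a range of concentrations for 3 h, then replated. Colony formation and plating efficiency were counted. LD50 (50% fall in plating efficiency vs untreated control) was read graphically. There were three independent experiments.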

[12] = test system: Mus musculus; assay: The compound was tested for antitumor activity against (P388/0) Leukemia cells in mice. with a dosage of 27.0 mg/Kg/dose. activity is expressed as net log change in tumor burden.; assay type: functional, Leukemia cell
Summary of the method: (§3)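 The P388/0 leukaemia was implanted ip in female CD2F1 mice. Treatment was iv on a Q4D×3 schedule, injected at 0.1 cm³/10 g body weight. Agents were given in saline or in 10% DMSO/35% PEG 300/5% Tween 80/50% D5W, against a saline control. Median day of death, %ILS and net log change in tumour burden (at end of treatment) were recorded. The work was done at a contract lab.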

[13] = test system: Mus musculus; assay: The compound was tested for antitumor activity against (P388/0) Leukemia cells in mice. with a dosage of 40.0 mg/Kg/dose; assay type: functional, Leukemia cell; summary of the method: as §3
[14] = test system: Mus musculus; assay: The compound was tested for antitumor activity against Subcutaneous Mammary Tumor MCF-7 cells. with a dosage of 40.0 mg/Kg/dose. activity is expressed as days to tumor doubling.; assay type: functional, MCF7
Summary of the method: (§4)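 MCF-7 human mammary tumour cells were implanted sc in female athymic nude mice. Dosing was iv on a Q4D×3 schedule at 0.1 cm³/10 g body weight, using saline or a DMSO/PEG 300/Tween 80/D5W vehicle, with a saline control. The endpoint was days to tumour doubling.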

[15] = test system: Mus musculus; assay: The compound was tested for antitumor activity against (P388/0) Leukemia cells in mice. with a dosage of 40.0 mg/Kg/dose. activity is expressed as net log change in tumor burden.; assay type: functional, Leukemia cell; summary of the method: as §3
[16] = test system: Mus musculus; assay: The compound was tested for antitumor activity against (P388/0) Leukemia cells in mice. with a dosage of 10.0 mg/Kg/dose. activity is expressed as %ILS.; assay type: functional; settings: Leukemia cell; summary of the method: as §3
[17] = test system: Mus musculus; assay: The compound was tested for antitumor activity against (P388/0) Leukemia cells in mice. with a dosage of 27.0 mg/kg/dose. activity is expressed as %ILS.; assay type: functional; settings: Leukemia cell; summary of the method: as §3
[18] = test system: Mus musculus; assay: The compound was tested for antitumor activity against (P388/0) Leukemia cells in mice. with a dosage of 10.0 mg/Kg/dose. activity is expressed as median day of death.; assay type: functional, Leukemia cell; summary of the method: as §3
[19] = test system: Mus musculus; assay: The compound was tested for antitumor activity against Subcutaneous Mammary Tumor MCF-7 cells. with a dosage of 27.0 mg/Kg/dose. activity is expressed as days to tumor doubling.; assay type: functional, MCF7; summary of the method: as §4
[20] = test system: Mus musculus; assay: The compound was tested for antitumor activity against (P388/0) Leukemia cells in mice. with a dosage of 27.0 mg/Kg/dose. activity is expressed as median day of death.; assay type: functional, Leukemia cell; summary of the method: as §3
[21] = test system: Mus musculus; assay: The compound was tested for antitumor activity against (P388/0) Leukemia cells in mice. with a dosage of 40.0 mg/Kg/dose. activity is expressed as %ILS.; assay type: functional; settings: Leukemia cell; summary of the method: as §3
[22] = test system: Mus musculus; assay: The compound was tested for antitumor activity against (P388/0) Leukemia cells in mice. with a dosage of 10.0 mg/Kg/dose. activity is expressed as net log change in tumor burden.; assay type: functional, Leukemia cell; summary of the method: as §3

For `COc1cc([N+](=O)[O-])c(OC)cc1N[C@@H]1c2cc3c(cc2[C@@H](c2cc(OC)c(O)c(OC)c2)[C@H]2C(=O)OC[C@@H]21)OCO3`, the EC50 [1] was > 50 µM, the IC100 [2] was > 100 µM and the EC50 [3] was 21.5 µM. For the same molecule, the EC50 [4] was 37 µM, the Complex formation [5] was 4.4% and the EC50 [6] was 20 µM. It also gave an EC50 [7] of 45 µM.

With `COc1cc([C@@H]2c3cc4c(cc3[C@@H](Nc3ccc(NC(=O)C56CCC(C)(C(=O)O5)C6(C)C)cc3)[C@H]3COC(=O)[C@H]23)OCO4)cc(OC)c1O` (stereo partly drawn) the EC50 [1] was 20 µM, the EC50 [8] was > 5 µM and the EC50 [3] was 2.2 µM. The EC50 [9] was 5600 µM, the Complex formation [5] was 88% and the IC100 [10] was 10 µM. For the same molecule, the EC50 [7] was > 1.25 µM.

For `COc1cc(N[C@@H]2c3cc4c(cc3[C@@H](c3cc(OC)c(O)c(OC)c3)[C@H]3C(=O)OC[C@@H]32)OCO4)c(C)cc1[N+](=O)[O-]`, the EC50 [1] was > 50 µM, the IC100 [2] was > 100 µM and the EC50 [3] was > 50 µM. The Complex formation [5] was 3.5% and the EC50 [7] was > 50 µM.

With `COc1cc([C@@H]2c3cc4c(cc3[C@H](Nc3cc([N+](=O)[O-])cc([N+](=O)[O-])c3)[C@H]3COC(=O)[C@H]23)OCO4)cc(OC)c1O` the EC50 [1] was > 5 µM, the EC50 [8] was 2.5 µM and the EC50 [3] was > 5 µM. The EC50 [9] was 7600 µM, the Complex formation [5] was 8% and the IC100 [10] was > 100 µM. The EC50 [7] was > 10 µM.

In the case of `COc1ccc(N[C@@H]2c3cc4c(cc3[C@@H](c3cc(OC)c(O)c(OC)c3)[C@H]3C(=O)OC[C@@H]32)OCO4)c([N+](=O)[O-])c1`, the EC50 [1] is reported as 2 µM, the EC50 [8] is reported as 2.5 µM and the EC50 [3] is reported as 1.7 µM. The EC50 [9] was 740 µM, the Complex formation [5] was 15% and the IC100 [10] was > 100 µM. The CC50 [11] was > 20 µM and the EC50 [7] was 0.63 µM.

For `COc1ccc([N+](=O)[O-])cc1N[C@@H]1c2cc3c(cc2[C@@H](c2cc(OC)c(O)c(OC)c2)[C@H]2C(=O)OC[C@@H]21)OCO3`, the EC50 [1] was 4.8 µM, the EC50 [8] was 2.4 µM and the EC50 [3] was 2.25 µM. The EC50 [9] was 1800 µM, the Complex formation [5] was 12% and the IC100 [10] was > 100 µM. For the same molecule, the CC50 [11] was > 20 µM and the EC50 [7] was 2.5 µM.

For `COc1cc([C@@H]2c3cc4c(cc3[C@@H](Nc3ccc(-c5nc6ccccc6[nH]5)cc3)[C@H]3COC(=O)[C@H]23)OCO4)cc(OC)c1O`, the EC50 [1] was 0.63 µM, the EC50 [8] was 0.85 µM and the IC100 [2] was 10 µM. It also gave an EC50 [3] of 0.23 µM, an EC50 [4] of 450 µM and a Complex formation [5] of 128%. The EC50 [6] was 1.4 µM, the CC50 [11] was 0.2 µM and the EC50 [7] was 0.35 µM.

In the case of `COc1cc([N+](=O)[O-])ccc1N[C@@H]1c2cc3c(cc2[C@@H](c2cc(OC)c(O)c(OC)c2)[C@H]2C(=O)OC[C@@H]21)OCO3`, the EC50 [1] is reported as > 10 µM, the EC50 [8] is reported as 5 µM and the EC50 [3] is reported as 0.63 µM. For the same molecule, the EC50 [9] was 4000 µM, the Complex formation [5] was 83% and the IC100 [10] was > 100 µM. For the same molecule, the CC50 [11] was > 20 µM and the EC50 [7] was 1.1 µM.

With `COc1cc([C@@H]2c3cc4c(cc3[C@@H](O[C@@H]3O[C@@H]5CO[C@@H](C)O[C@H]5[C@H](O)[C@H]3O)[C@H]3COC(=O)[C@H]23)OCO4)cc(OC)c1O` [ETOPOSIDE] the EC50 [1] was > 5 µM, the EC50 [8] was > 5 µM and the “Net log change in tumor burden” value [12] was -3.4. For the same molecule, the EC50 [3] was 1.95 µM, the Day of death [13] was 26 and the “Days to tumor doubling” value [14] was >24.1. For the same molecule, the EC50 [4] was 23.8 µM, the “Net log change in tumor burden” value [15] was -5.5 and the ILS at 10 mg/kg/day [16] was 90%. For the same molecule, the ILS at 27 mg/kg/day [17] was 130%, the Day of death [18] was 19 and the “Days to tumor doubling” value [19] was 18.5. The Complex formation [5] was 100%, the Day of death [20] was 23 and the EC50 [6] was 30.6 µM. For the same molecule, the ILS at 40 mg/kg/day [21] was 160%, the CC50 [11] was 20 µM and the EC50 [7] was 2.2 µM. The “Net log change in tumor burden” value [22] was -0.7.

`COc1cc([C@@H]2c3cc4c(cc3[C@@H](Nc3nc5ccccc5[nH]3)[C@H]3COC(=O)[C@H]23)OCO4)cc(OC)c1O` gave an EC50 [1] of 3.3 µM, an IC100 [2] of 100 µM and an EC50 [3] of 3.5 µM. It also gave an EC50 [4] of 0.9 µM, a Complex formation [5] of 58% and an EC50 [6] of 1000 µM. The EC50 [7] was 17.5 µM.

In the case of `COc1cc([C@@H]2c3cc4c(cc3[C@@H](Nc3cc([N+](=O)[O-])cc([N+](=O)[O-])c3)[C@H]3COC(=O)[C@H]23)OCO4)cc(OC)c1O`, the EC50 [1] is reported as 26 µM, the EC50 [8] is reported as > 5 µM and the EC50 [3] is reported as > 40 µM. The EC50 [9] was 17500 µM, the Complex formation [5] was 20% and the IC100 [10] was > 100 µM. For the same molecule, the EC50 [7] was 10 µM.

In the case of `COc1cc([C@@H]2c3cc4c(cc3[C@@H](Nc3ccc([N+](=O)[O-])cc3)[C@H]3COC(=O)[C@H]23)OCO4)cc(OC)c1O`, the EC50 [1] is reported as 8.5 µM, the EC50 [8] is reported as 28.5 µM and the Complex formation [5] is reported as 122%. It also gave an IC100 [10] of 10 µM, a CC50 [11] of 1 µM and an EC50 [7] of 1.5 µM.
